Experimental data: ChEMBL document CHEMBL3271970, “Radiopharmaceuticals. 16. Halogenated dopamine analogs. Synthesis and radiolabeling of 6-iododopamine and tissue distribution studies in animals” (J Med Chem, 1976)

Legend:
Liver [1] = test: Biodistribution in liver of mouse assessed per organ at 8 to 11 x 10^-8 mol, iv measured after 30 mins; assay type: ADME, organism-based; conditions: in vivo, 0.5 h
Procedure, shortened: (§1)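 [131I]- or [123I]-6-iododopamine in water or saline, used within 30 min of preparation. Injected iv at 8-11 × 10^-8 mol/mouse. Mice killed by ether overdose at 5-240 min; 3-10 mice per time point. Tissue radioactivity expressed as % dose/organ ± SD.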

Adrenal medulla [2] = test: Biodistribution in adrenal medulla of rat assessed per organ at 3.6 x 10^-8 mol, iv measured after 24 hrs; assay type: ADME, organism-based; conditions: in vivo
Procedure, shortened: (§2)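 [131I]-6-iododopamine in water or saline, used within 30 min of preparation. Injected iv at 3.6 × 10^-8 mol/rat. Rats killed by ether overdose at 5, 30 or 60 min, or at 2, 4 or 24 h. Tissue radioactivity expressed as % dose/organ, mean ± SD of four rats.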

Blood [3] = test: Biodistribution in blood of rat at 3.6 x 10^-8 mol, iv measured after 4 hrs; assay type: ADME, organism-based; conditions: in vivo
Procedure, shortened: (§3)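 [131I]-6-iododopamine in water or saline, used within 30 min of preparation. Injected iv at 3.6 × 10^-8 mol/rat. Rats killed by ether overdose at 5 min to 24 h. Blood radioactivity expressed as % dose/g, mean ± SD of four rats.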

Mus musculus [4] = test: Biodistribution in adrenal gland of mouse assessed per organ at 8 to 11 x 10^-8 mol, iv measured after 120 mins; assay type: ADME, organism-based; conditions: in vivo, 2 h; procedure, shortened: as §1
Liver [5] = test: Biodistribution in liver of mouse assessed per organ at 8 to 11 x 10^-8 mol, iv measured after 60 mins; assay type: ADME, organism-based; conditions: in vivo, 1 h; procedure, shortened: as §1
Rattus norvegicus [6] = test: Biodistribution in adrenal cortex of rat assessed per organ at 3.6 x 10^-8 mol, iv measured after 5 mins; assay type: ADME, organism-based; conditions: in vivo; procedure, shortened: as §2
Kidney [7] = test: Biodistribution in kidney of mouse assessed per organ at 8 to 11 x 10^-8 mol, iv measured after 60 mins; assay type: ADME, organism-based; conditions: in vivo, 1 h; procedure, shortened: as §1
Kidney [8] = test: Biodistribution in kidney of rat assessed per organ at 3.6 x 10^-8 mol, iv measured after 24 hrs; assay type: ADME, organism-based; conditions: in vivo; procedure, shortened: as §2
[9] = Biodistribution in adrenal medulla of mongrel dog assessed per organ at 1.29 x 10^-6 mol, iv measured after 2 hrs; assay type: ADME, organism-based, Canis lupus familiaris; conditions: in vivo
Procedure, shortened: (§4)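 Radioiodinated ([123I] or [131I]) 6-iododopamine in water or saline, used within 30 min of preparation. Given iv at 1.29 × 10^-6 mol/dog; one dog per time point, killed at 2 or 24 h. Large organs counted as three samples and averaged; adrenals and thyroid taken intact and counted. Expressed as % dose/organ.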

Kidney [10] = test: Biodistribution in kidney of mouse assessed per organ at 8 to 11 x 10^-8 mol, iv measured after 240 mins; assay type: ADME, organism-based; conditions: in vivo, 4 h; procedure, shortened: as §1
Adrenal medulla [11] = test: Biodistribution in adrenal medulla of rat assessed per organ at 3.6 x 10^-8 mol, iv measured after 4 hrs; assay type: ADME, organism-based; conditions: in vivo; procedure, shortened: as §2
Rattus norvegicus [12] = test: Biodistribution in adrenal cortex of rat assessed per organ at 3.6 x 10^-8 mol, iv measured after 60 mins; assay type: ADME, organism-based; conditions: in vivo, 1 h; procedure, shortened: as §2
[13] = Biodistribution in adrenal cortex of mongrel dog assessed per organ at 1.29 x 10^-6 mol, iv measured after 2 hrs; assay type: ADME, organism-based, Canis lupus familiaris; conditions: in vivo; procedure, shortened: as §4
Liver [14] = test: Biodistribution in liver of rat assessed per organ at 3.6 x 10^-8 mol, iv measured after 4 hrs; assay type: ADME, organism-based; conditions: in vivo
Procedure, shortened: (§5)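 [131I]-labelled tracer in water or saline, injected within 30 min of preparation. Rats given 3.6 × 10^-8 mol/rat iv, killed by ether overdose at each time point. Organs excised and radioactivity counted as % dose/organ, mean ± SD of four rats.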

Rattus norvegicus [15] = test: Biodistribution in thyroid gland of rat assessed per organ at 3.6 x 10^-8 mol, iv measured after 24 hrs; assay type: ADME, organism-based; conditions: in vivo; procedure, shortened: as §5
Mus musculus [16] = test: Biodistribution in thyroid gland of mouse assessed per organ at 8 to 11 x 10^-8 mol, iv measured after 5 mins; assay type: ADME, organism-based; conditions: in vivo
Procedure, shortened: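 Tracer labelled with either 123I or 131I, in water or saline, used within 30 min of preparation. Mice dosed iv at 8-11 × 10^-8 mol/mouse and killed by ether overdose. Organs counted as % dose/organ ± SD, n = 3-10 mice per time point.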

Liver [17] = test: Biodistribution in liver of mouse assessed per organ at 8 to 11 x 10^-8 mol, iv measured after 5 mins; assay type: ADME, organism-based; conditions: in vivo; procedure, shortened: as §1
Liver [18] = test: Biodistribution in liver of rat assessed per organ at 3.6 x 10^-8 mol, iv measured after 2 hrs; assay type: ADME, organism-based; conditions: in vivo; procedure, shortened: as §5
Liver [19] = test: Biodistribution in liver of rat assessed per organ at 3.6 x 10^-8 mol, iv measured after 30 mins; assay type: ADME, organism-based; conditions: in vivo, 0.5 h; procedure, shortened: as §5
Liver [20] = test: Biodistribution in liver of mongrel dog assessed per organ at 1.29 x 10^-6 mol, iv measured after 24 hrs; assay type: ADME, organism-based, Canis lupus familiaris; conditions: in vivo; procedure, shortened: as §4
Kidney [21] = test: Biodistribution in kidney of rat assessed per organ at 3.6 x 10^-8 mol, iv measured after 60 mins; assay type: ADME, organism-based; conditions: in vivo, 1 h; procedure, shortened: as §2
[22] = Biodistribution in thyroid gland of mongrel dog assessed per organ at 1.29 x 10^-6 mol, iv measured after 24 hrs; assay type: ADME, organism-based, Canis lupus familiaris; conditions: in vivo
Procedure, shortened: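 Radioiodine-labelled tracer given at 1.29 × 10^-6 mol/dog. One dog per time point, killed at 2 or 24 h. Thyroids and other small organs were taken intact and counted. Large organs were sampled three times and averaged. Result given as % dose/organ.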

Mus musculus [23] = test: Biodistribution in adrenal gland of mouse assessed per organ at 8 to 11 x 10^-8 mol, iv measured after 15 mins; assay type: ADME, organism-based; conditions: in vivo, 0.25 h; procedure, shortened: as §1
Blood [24] = test: Biodistribution in blood of rat at 3.6 x 10^-8 mol, iv measured after 5 mins; assay type: ADME, organism-based; conditions: in vivo; procedure, shortened: as §3
Mus musculus [25] = test: Biodistribution in adrenal gland of mouse assessed per organ at 8 to 11 x 10^-8 mol, iv measured after 5 mins; assay type: ADME, organism-based; conditions: in vivo; procedure, shortened: as §1
Adrenal medulla [26] = test: Biodistribution in adrenal medulla of rat assessed per organ at 3.6 x 10^-8 mol, iv measured after 5 mins; assay type: ADME, organism-based; conditions: in vivo; procedure, shortened: as §2
Adrenal medulla [27] = test: Biodistribution in adrenal medulla of rat assessed per organ at 3.6 x 10^-8 mol, iv measured after 30 mins; assay type: ADME, organism-based; conditions: in vivo, 0.5 h; procedure, shortened: as §2
Rattus norvegicus [28] = test: Biodistribution in thyroid gland of rat assessed per organ at 3.6 x 10^-8 mol, iv measured after 60 mins; assay type: ADME, organism-based; conditions: in vivo, 1 h; procedure, shortened: as §5
Kidney [29] = test: Biodistribution in kidney of rat assessed per organ at 3.6 x 10^-8 mol, iv measured after 30 mins; assay type: ADME, organism-based; conditions: in vivo, 0.5 h; procedure, shortened: as §2
Rattus norvegicus [30] = test: Biodistribution in thyroid gland of rat assessed per organ at 3.6 x 10^-8 mol, iv measured after 30 mins; assay type: ADME, organism-based; conditions: in vivo, 0.5 h; procedure, shortened: as §5
Kidney [31] = test: Biodistribution in kidney of mouse assessed per organ at 8 to 11 x 10^-8 mol, iv measured after 30 mins; assay type: ADME, organism-based; conditions: in vivo, 0.5 h; procedure, shortened: as §1
Rattus norvegicus [32] = test: Biodistribution in thyroid gland of rat assessed per organ at 3.6 x 10^-8 mol, iv measured after 5 mins; assay type: ADME, organism-based; conditions: in vivo; procedure, shortened: as §5
Adrenal medulla [33] = test: Biodistribution in adrenal medulla of rat assessed per organ at 3.6 x 10^-8 mol, iv measured after 2 hrs; assay type: ADME, organism-based; conditions: in vivo; procedure, shortened: as §2
Blood [34] = test: Biodistribution in blood of rat at 3.6 x 10^-8 mol, iv measured after 30 mins; assay type: ADME, organism-based; conditions: in vivo, 0.5 h; procedure, shortened: as §3
Mus musculus [35] = test: Biodistribution in adrenal gland of mouse assessed per organ at 8 to 11 x 10^-8 mol, iv measured after 60 mins; assay type: ADME, organism-based; conditions: in vivo, 1 h; procedure, shortened: as §1

`Br.NCCc1cc(O)c(O)cc1[131I]` gave a Drug uptake (Liver [1]) of 2.4 %ID, a Drug uptake (Adrenal medulla [2]) of 0.0021 %ID and a Drug uptake (Blood [3]) of 0.055 %ID. The Drug uptake (Mus musculus [4]) was 0.02 %ID, the Drug uptake (Liver [5]) was 1.04 %ID and the Drug uptake (Rattus norvegicus [6]) was 0.0098 %ID. It also gave a Drug uptake (Kidney [7]) of 1 %ID, a Drug uptake (Kidney [8]) of 0.024 %ID and a Drug uptake [9] of 0.0062 %ID. For the same compound, the Drug uptake (Kidney [10]) was 0.79 %ID, the Drug uptake (Adrenal medulla [11]) was 0.0047 %ID and the Drug uptake (Rattus norvegicus [12]) was 0.007 %ID. The Drug uptake [13] was 0.0092 %ID, the Drug uptake (Liver [14]) was 0.265 %ID and the Drug uptake (Rattus norvegicus [15]) was 0.65 %ID. The Drug uptake (Mus musculus [16]) was 0.094 %ID, the Drug uptake (Liver [17]) was 7.1 %ID and the Drug uptake (Liver [18]) was 0.33 %ID. For the same compound, the Drug uptake (Liver [19]) was 2.36 %ID, the Drug uptake (Liver [20]) was 0.48 %ID and the Drug uptake (Kidney [21]) was 0.72 %ID. For the same compound, the Drug uptake [22] was 0.48 %ID, the Drug uptake (Mus musculus [23]) was 0.015 %ID and the Drug uptake (Blood [24]) was 0.66 %ID. It also gave a Drug uptake (Mus musculus [25]) of 0.03 %ID, a Drug uptake (Adrenal medulla [26]) of 0.0247 %ID and a Drug uptake (Adrenal medulla [27]) of 0.0138 %ID. The Drug uptake (Rattus norvegicus [28]) was 0.08 %ID, the Drug uptake (Kidney [29]) was 2.37 %ID and the Drug uptake (Rattus norvegicus [30]) was 0.062 %ID. It also gave a Drug uptake (Kidney [31]) of 1.69 %ID, a Drug uptake (Rattus norvegicus [32]) of 0.029 %ID and a Drug uptake (Adrenal medulla [33]) of 0.0035 %ID. The Drug uptake (Blood [34]) was 0.48 %ID and the Drug uptake (Mus musculus [35]) was 0.0087 %ID.
